Test results as given in ChEMBL document CHEMBL2150863, “Synthesis pharmacological evaluation and docking studies of pyrimidine derivatives” (Eur J Med Chem, 2012).
≈ marks a conversion by molar mass, not a printed value.

Assays:
[1] = tested on: Pseudomonas aeruginosa; assay: Antibacterial activity against Pseudomonas aeruginosa MTCC 424 after 24 hrs by tube dilution method; format: functional; details: MTCC 424, 24 h
Method in brief: (§1)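 Tube dilution in Mueller-Hinton broth at pH 7.4. Two-fold serial dilutions from 1000 to 0.97 in 10% DMSO, with a DMSO-only inoculated control. Inoculum matched visually to a McFarland standard of about 1.5 × 10⁸ cells/mL. Incubation at 37 ± 1 °C for 24 h. MIC is the lowest concentration giving no growth; duplicate determinations, averaged.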

[2] = tested on: Escherichia coli; assay: Antibacterial activity against Escherichia coli MTCC 4351 after 24 hrs by tube dilution method; format: functional; details: MTCC 4351, 24 h; method in brief: as §1
[3] = tested on: Staphylococcus aureus; assay: Antibacterial activity against Staphylococcus aureus MTCC 3160 after 24 hrs by tube dilution method; format: functional; details: MTCC 3160, 24 h; method in brief: as §1
[4] = tested on: Bacillus subtilis; assay: Antibacterial activity against Bacillus subtilis MTCC 441 after 24 hrs by tube dilution method; format: functional; details: MTCC 441, 24 h; method in brief: as §1
[5] = tested on: Rattus norvegicus; assay: Antiinflammatory activity in rat assessed as inhibition of carrageenan-induced paw edema at 10 mg/kg, po administered 30 mins prior to carrageenan-challenge after 2 hrs relative to vehicle-treated control; format: functional
Method in brief: (§2)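 Rats of 150–200 g, six per group. Oral dosing at 10 mg/kg as a suspension; controls receive 1% carboxymethylcellulose. After 30 min, 0.1 mL of 1% w/v carrageenan is injected into the left hind paw. Paw volume is measured by mercury displacement. Inhibition = (1 − Vt/Vc) × 100 from edema volumes; mean ± SEM.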

[6] = tested on: Rattus norvegicus; assay: Antiinflammatory activity in rat assessed as inhibition of carrageenan-induced paw edema at 10 mg/kg, po administered 30 mins prior to carrageenan-challenge after 1 hr relative to vehicle-treated control; format: functional; method in brief: as §2
[7] = tested on: Aspergillus niger; assay: Antifungal activity against Aspergillus niger MTCC 282 after 48 hrs by tube dilution method; format: functional; details: MTCC 282, 48 h
Method in brief: (§3)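 Tube dilution in Sabouraud dextrose broth at pH 7.4. Two-fold serial dilutions from 1000 to 0.97 in 10% DMSO, with a solvent control. Inoculum matched visually to a McFarland standard of about 1.5 × 10⁸ cells/mL. Incubation at 25 ± 1 °C for 48 h. MIC is the tube showing no fungal growth; duplicate determinations, averaged.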

[8] = tested on: Mus musculus; assay: Analgesic activity in mouse assessed as inhibition of acetic-acid induced writhing at 10 mg/kg administered 15 mins prior to acetic acid-challenge measured for 15 mins relative to vehicle-treated control; format: functional
Method in brief: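 Mice, at least six per group. Test compounds given at 10 mg/kg; acetic acid solution given 15 min later. Writhing is scored as abdominal contractions, trunk twists and hind-limb extensions. Percent inhibition of pain = (1 − Vt/Vc) × 100, where Vt and Vc are mean writhing counts in the treated and control groups.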

[9] = tested on: Rattus norvegicus; assay: Antiinflammatory activity in rat assessed as inhibition of carrageenan-induced paw edema at 10 mg/kg, po administered 30 mins prior to carrageenan-challenge after 3 hrs relative to vehicle-treated control; format: functional; method in brief: as §2
[10] = tested on: Candida albicans; assay: Antifungal activity against Candida albicans MTCC 183 after 48 hrs by tube dilution method; format: functional; details: MTCC 183, 48 h; method in brief: as §3
[11] = tested on: Rattus norvegicus; assay: Antiinflammatory activity in rat assessed as inhibition of carrageenan-induced paw edema at 10 mg/kg, po administered 30 mins prior to carrageenan-challenge after 4 hrs relative to vehicle-treated control; format: functional; method in brief: as §2
[12] = tested on: Rattus norvegicus; assay: Ulcerogenic activity in Wistar albino rat assessed as ulcer index at 10 mg/kg, ip administered QD for 3 days; format: toxicity, organism-based; parameters: dose 10 mg/kg, route intraperitoneal; details: in vivo, 72 h
Method in brief: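 Wistar rats of either sex, 150–200 g, six per group. Given 10 mg/kg ip once daily for 3 days; controls receive 10% v/v Tween 80. Fasted 36 h, then pylorus ligated on day 4. Killed 4 h after ligation; stomach opened along the greater curvature and ulcer index scored; mean ± SEM.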

SMILES | MIC [1] [mg/L] | MIC [2] [mg/L] | MIC [3] [mg/L] | MIC [4] [mg/L] | inhibition in vivo at 10 mg/kg [5] [%] | inhibition in vivo at 10 mg/kg [6] [%] | MIC [7] [mg/L] | inhibition in vivo at 10 mg/kg [8] [%] | inhibition in vivo at 10 mg/kg [9] [%] | MIC [10] [mg/L] | inhibition in vivo at 10 mg/kg [11] [%] | UI [12]
CC1(C)S[C@@H]2[C@H](NC(=O)[C@H](N)c3ccccc3)C(=O)N2[C@H]1C(=O)O [AMPICILLIN] | 3.9 (≈ 11.2 µM) | 3.9 (≈ 11.2 µM) | 3.9 (≈ 11.2 µM) | 3.9 (≈ 11.2 µM) | – | – | – | – | – | – | – | –
O=C1N=C(C2C(=O)c3ccccc3C2=O)CC(c2ccccc2[N+](=O)[O-])N1 (configuration not stated) | 250 (≈ 688 µM) | 31.2 (≈ 85.9 µM) | 125 (≈ 344 µM) | 250 (≈ 688 µM) | 30 | 11 | 500 (≈ 1380 µM) | 35 | 26 | 500 (≈ 1380 µM) | 32 | –
COc1cc(C2CC(C3C(=O)c4ccccc4C3=O)=NC(=O)N2)ccc1O (configuration not stated) | 250 (≈ 686 µM) | 500 (≈ 1370 µM) | 125 (≈ 343 µM) | 250 (≈ 686 µM) | 33 | 20 | 125 (≈ 343 µM) | 28 | 26 | 250 (≈ 686 µM) | 11 | –
O=C1N=C(C2C(=O)c3ccccc3C2=O)CC(c2ccc(Cl)cc2)N1 (configuration not stated) | 62.5 (≈ 177 µM) | 125 (≈ 354 µM) | 125 (≈ 354 µM) | 31.2 (≈ 88.4 µM) | 19 | 15 | 125 (≈ 354 µM) | 44 | 31 | 125 (≈ 354 µM) | 34 | 1.28
O=C1N=C(C2C(=O)c3ccccc3C2=O)CC(c2c[nH]c3ccccc23)N1 (configuration not stated) | 125 (≈ 350 µM) | 250 (≈ 700 µM) | 250 (≈ 700 µM) | 250 (≈ 700 µM) | 21 | 19 | 125 (≈ 350 µM) | 21 | 12 | 500 (≈ 1400 µM) | 12 | –
OC(Cn1cncn1)(Cn1cncn1)c1ccc(F)cc1F [FLUCONAZOLE] | – | – | – | – | – | – | 7.8 (≈ 25.5 µM) | – | – | 7.8 (≈ 25.5 µM) | – | –
O=C1N=C(C2C(=O)c3ccccc3C2=O)CC(c2ccc([N+](=O)[O-])cc2)N1 (configuration not stated) | 250 (≈ 688 µM) | 500 (≈ 1380 µM) | 125 (≈ 344 µM) | 250 (≈ 688 µM) | 26 | 16 | 500 (≈ 1380 µM) | 38 | 19 | 500 (≈ 1380 µM) | 18 | –
